Source: ChEMBL document CHEMBL3785029, “Synthesis and Characterization of Fatty Acid Conjugates of Niacin and Salicylic Acid” (J Med Chem, 2016)
Each block holds one compound with its values, some of them ahead of it. Activity calls are given as the source filed them. The rule behind the calls is not given here.

Assays:
Brain [1] = experiment: Drug uptake in Sprague-Dawley rat brain at 300 mg/kg, po administered for 14 days followed by 7 day washout cycle measured on day 21; type: ADME, organism-based; conditions: in vivo
Brain [2] = experiment: Drug uptake in Sprague-Dawley rat brain at 300 mg/kg, po administered for 14 days measured 4 hrs post dose on day 1, 3, 7 and 14; conditions: in vivo
Plasma [3] = experiment: Drug metabolism in Sprague-Dawley rat plasma assessed as (4Z,7Z,10Z,13Z,16Z,19Z)-N-(2-aminoethyl)docosa-4,7,10,13,16,19-hexaenamide formation at 300 mg/kg, po measured up to 24 hrs post dose; conditions: in vivo
Plasma [4] = experiment: Drug metabolism in Sprague-Dawley rat plasma assessed as salicyluric acid formation at 300 mg/kg, po administered for 7 days measured 4 hrs post dose on day 7; type: ADME, organism-based; conditions: in vivo
Outline: (§1)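 Male Sprague Dawley rats, groups of 4, dosed orally at 300 mg/kg once daily for 14 days. Animals killed on days 1, 3, 7 and 14, with plasma, brain, epididymal fat, liver and muscle taken 4 hr after dosing. Parent, salicylic acid and salicyluric acid were measured.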

Liver [5] = experiment: Drug metabolism in Sprague-Dawley rat liver assessed as salicylic acid formation at 300 mg/kg, po administered for 7 days measured 4 hrs post dose on day 7; type: ADME, organism-based; conditions: in vivo; outline: as §1
Brain [6] = experiment: Drug metabolism in Sprague-Dawley rat brain assessed as salicylic acid formation at 300 mg/kg, po administered for 14 days followed by 7 day washout cycle measured on day 21; type: ADME, organism-based; conditions: in vivo
[7] = Drug uptake in Sprague-Dawley rat epididymal fat at 300 mg/kg, po administered for 7 days measured 4 hrs post dose on day 7; type: ADME, organism-based, Epididymal fat pad; conditions: read-out: Drug uptake; outline: as §1
Brain [8] = experiment: Drug metabolism in Sprague-Dawley rat brain assessed as salicylic acid formation at 300 mg/kg, po administered for 7 days measured 4 hrs post dose on day 7; type: ADME, organism-based; conditions: in vivo; outline: as §1
Muscle tissue = experiment: Drug metabolism in Sprague-Dawley rat muscle assessed as salicyluric acid formation at 300 mg/kg, po administered for 7 days measured 4 hrs post dose on day 7; type: ADME, organism-based; conditions: in vivo; outline: as §1
Plasma [9] = experiment: Drug metabolism in Sprague-Dawley rat plasma assessed as salicyluric acid formation at 300 mg/kg, po administered for 14 days followed by 7 day washout cycle measured on day 21; type: ADME, organism-based; conditions: in vivo
Liver [10] = experiment: Drug metabolism in Sprague-Dawley rat liver assessed as salicyluric acid formation at 300 mg/kg, po administered for 14 days followed by 7 day washout cycle measured on day 21; type: ADME, organism-based; conditions: in vivo
Plasma [11] = experiment: Drug metabolism in Sprague-Dawley rat plasma assessed as salicylic acid formation at 300 mg/kg, po measured up to 24 hrs post dose; type: ADME, organism-based; conditions: in vivo
Outline: (§2)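 Single oral dose of 300 mg/kg to Sprague Dawley rats. Plasma collected at 0, 0.5, 1, 2, 4, 8 and 24 hr. Analytes were the parent, the salicylate-linker and linker-DHA metabolites, salicylic acid and salicyluric acid; Cmax and AUClast derived.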

Rattus norvegicus [12] = experiment: AUClast in Sprague-Dawley rat assessed as salicylic acid at 300 mg/kg, po measured up to 24 hrs post dose; type: ADME, organism-based; parameters: time < 24 hr, dose 300 mg/kg, route oral; conditions: in vivo; outline: as §2
Rattus norvegicus [13] = experiment: Cmax in Sprague-Dawley rat assessed as salicylate-linker metabolite N-(2-aminoethyl)-2-hydroxy-benzamide at 300 mg/kg, po measured up to 24 hrs post dose; type: ADME, organism-based; parameters: dose 300 mg/kg, route oral; conditions: in vivo; outline: as §2
[14] = Cmax in jugular vein cannulated Sprague-Dawley rat at 30 mg/kg, po measured up to 140 mins; type: ADME, organism-based; parameters: dose 30 mg/kg, route oral; conditions: jugular vein blood
Outline: (§3)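 Sprague Dawley rats surgically fitted with indwelling jugular vein and portal vein cannulas; oral dosing, then serial blood draws from both portal and jugular veins at 10, 20, 40 min and 1, 2, 4, 6 hr post dose; plasma analysed for parent and metabolites by LC/MS/MS.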

[15] = AUClast in Sprague-Dawley rat at 100 mg/kg, po administered as single dose measured up to 6 hrs post dose by LC/MS/MS analysis; type: ADME, organism-based; parameters: dose 100 mg/kg, time < 6 hr, route oral; conditions: in vivo
Outline: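 Single oral dose to Sprague Dawley rats; plasma collected at 0.25, 0.5, 1, 2, 4 and 6 hr; analytes in plasma quantified by LC/MS/MS.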

Plasma [16] = experiment: Metabolic stability in human plasma at 5 uM up to 2 hrs by LC-MS-MS analysis; type: ADME, cell-free
Outline: (§4)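 Plasma from each species diluted to 50% with 0.05 M PBS pH 7.4 and prewarmed to 37 °C; compound added at 5 µM final (from DMSO stock diluted in MeOH); triplicate incubations at 37 °C, sampled at 0, 30, 60, 120 min, quenched with acetonitrile containing internal standard, centrifuged, analysed by LC/MS/MS.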

Mus musculus = experiment: Inhibition of VLDL cholesterol levels in po dosed ApoE*3-Leiden mouse plasma administered for 16 weeks; type: functional, organism-based
Outline: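 Transgenic ApoE*3-Leiden mice on high-cholesterol Western-type diet dosed over 16 weeks; plasma PCSK9, total cholesterol, triglycerides and lipoprotein profile (VLDL, LDL) assessed at study end.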

Plasma [17] = experiment: Metabolic stability in rat plasma at 5 uM up to 2 hrs by LC-MS-MS analysis; type: ADME, cell-free; outline: as §4
[18] = Cmax in portal vein cannulated Sprague-Dawley rat at 30 mg/kg, po measured up to 140 mins; type: ADME, organism-based; parameters: dose 30 mg/kg, route oral; conditions: portal vein blood; outline: as §3
Intestine = experiment: Drug metabolism in Sprague-Dawley rat intestine assessed as linker EPA metabolite (5Z,8Z,11Z,14Z,17Z)-N-(2-aminoethyl)icosa-5,8,11,14,17-pentaenamide formation at 300 mg/kg, qd administered through oral gavage for 7 days measured 2 hrs post last dose by LC/MS/MS analysis; type: ADME, organism-based; conditions: in vivo

- Drug uptake (Brain [1]): Not Active
- Drug uptake (Brain [2]): Not Active
- Drug metabolism (Plasma [3]): metabolite_notdetected
- Drug metabolism (Plasma [4]): 764.41 ng/mL
- Drug metabolism (Liver [5]): 235.91 ng/g
- Drug metabolism (Brain [6]): metabolite_notdetected
- concentration at 4 h [7]: 772 ng/g
- Drug metabolism (Brain [8]): 53.32 ng/g
- Drug metabolism (Muscle tissue): 165.21 ng/g
- Drug metabolism (Plasma [9]): metabolite_notdetected
- Drug metabolism (Liver [10]): metabolite_notdetected
- Drug metabolism (Plasma [11]): metabolite_detected
- AUClast (Rattus norvegicus [12]): 229 ng·h/mL
- Cmax (Rattus norvegicus [13]): 484 ng/mL
SMILES: CC/C=C\C/C=C\C/C=C\C/C=C\C/C=C\C/C=C\CCC(=O)NCCNC(=O)c1ccccc1O [EDASALONEXENT]

SMILES: CC/C=C\C/C=C\C/C=C\C/C=C\C/C=C\CCCC(=O)NCCNC(=O)c1cccnc1
- Cmax [14]: 35 ng/mL
- AUC(0-t) at 6 h [15]: 172 ng·h/mL
- Stability (Plasma [16]): Stable
- inhibition (Mus musculus): Active
- Stability (Plasma [17]): Stable
- Cmax [18]: 418 ng/mL
- Drug metabolism (Intestine): 74 ng/g
